The values that follow come from ChEMBL document CHEMBL1127739, “Newly discovered stereochemical requirements in the side-chain conformation of delta opioid agonists for recognizing opioid delta receptors” (J Med Chem, 1994).

The target in experiment [1] is Opioid receptors; mu & delta (Homo sapiens) (UniProt P41143+P35372). Kind of experiment: Selectivity is the ratio between EC50 values GPI(mu) and MVD(delta). The class given is protein assay. The method, boiled down: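 Electrically stimulated MVD (male ICR mice, 25–30 g) and GPI longitudinal muscle-myenteric plexus (male Hartley guinea pigs, 150–400 g) in 37 °C oxygenated Krebs, magnesium-free for MVD. Tension 1 g (MVD 0.5 g); stimulation 0.1 Hz, 0.4-ms pulses (MVD 2.0 ms), supramaximal voltage. Agonist applied 3 min; percent inhibition of contraction height.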
Sequence of Opioid receptors; mu & delta (Homo sapiens) (P35372 whole entry, looked up): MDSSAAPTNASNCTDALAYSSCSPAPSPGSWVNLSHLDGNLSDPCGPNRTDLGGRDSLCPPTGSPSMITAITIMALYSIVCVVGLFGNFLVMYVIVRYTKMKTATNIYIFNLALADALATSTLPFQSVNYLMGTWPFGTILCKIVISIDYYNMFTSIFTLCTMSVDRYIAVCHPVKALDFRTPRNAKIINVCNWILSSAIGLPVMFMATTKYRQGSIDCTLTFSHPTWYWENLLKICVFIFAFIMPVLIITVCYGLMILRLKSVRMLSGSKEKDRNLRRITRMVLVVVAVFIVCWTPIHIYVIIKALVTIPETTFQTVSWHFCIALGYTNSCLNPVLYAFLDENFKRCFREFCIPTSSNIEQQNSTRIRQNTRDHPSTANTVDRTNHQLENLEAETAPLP
Sequence of Opioid receptors; mu & delta (Homo sapiens) (P41143 whole entry, looked up): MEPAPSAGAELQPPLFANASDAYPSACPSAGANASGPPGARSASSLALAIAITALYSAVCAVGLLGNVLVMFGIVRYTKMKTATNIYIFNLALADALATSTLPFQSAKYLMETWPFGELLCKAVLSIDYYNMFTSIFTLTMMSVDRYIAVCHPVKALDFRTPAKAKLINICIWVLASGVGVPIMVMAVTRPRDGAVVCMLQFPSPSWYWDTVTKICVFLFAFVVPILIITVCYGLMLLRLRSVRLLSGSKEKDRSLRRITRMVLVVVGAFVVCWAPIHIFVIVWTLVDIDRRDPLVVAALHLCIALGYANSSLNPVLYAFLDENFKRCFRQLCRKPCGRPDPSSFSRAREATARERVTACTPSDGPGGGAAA

For a further experiment, the target named is Mu-type opioid receptor (Cavia porcellus, UniProt P97266). As to the kind of experiment: Effective concentration was measured towards mu opioid receptor using guinea pig ileum (GPI, mu) bioassay in vitro. The class given is tissue-based. The method, boiled down: (§1)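 Electrically stimulated MVD (male ICR mice, 25–30 g) and GPI longitudinal muscle-myenteric plexus (male Hartley guinea pigs, 150–400 g) in 37 °C oxygenated Krebs, magnesium-free for MVD. Tension 1 g (MVD 0.5 g); stimulation 0.1 Hz, 0.4-ms pulses (MVD 2.0 ms), supramaximal voltage.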
Sequence of Mu-type opioid receptor (P97266 whole entry): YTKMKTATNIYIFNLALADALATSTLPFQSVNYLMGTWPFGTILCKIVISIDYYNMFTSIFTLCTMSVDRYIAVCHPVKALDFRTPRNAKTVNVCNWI

In experiment [2] the target is Delta-type opioid receptor (Mus musculus, UniProt P32300). As to the kind of experiment: Effective concentration was measured towards delta opioid receptor using mouse vas deferens(MVD, delta) bioassay in vitro. The method, boiled down:
as §1

The nature of experiment [3]: Selectivity is the ratio between IC50 values of [3H]CTOP and [3H][p-Cl-phe4]-DPDPE. The method, boiled down:
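Brain membranes were homogenised in 50 mM Tris-HCl pH 7.4, pelleted at 48000g, and preincubated at 25 °C for 30 min to strip endogenous peptides. Buffer contained BSA, bestatin, bacitracin, captopril and toluenesulfonyl fluoride. δ radioligand was [3H][D-Pen2,p-Cl-Phe4,D-Pen5]enkephalin 0.75 nM; μ was [3H]CTOP 0.5 nM. Ten concentrations over 800-fold, in duplicate. Nonspecific binding used 10 μM naltrexone. Incubated 25 °C for 3 h, then filtered and counted.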

Each structure is given as a SMILES string.

Sequence of Delta-type opioid receptor (P32300 whole entry): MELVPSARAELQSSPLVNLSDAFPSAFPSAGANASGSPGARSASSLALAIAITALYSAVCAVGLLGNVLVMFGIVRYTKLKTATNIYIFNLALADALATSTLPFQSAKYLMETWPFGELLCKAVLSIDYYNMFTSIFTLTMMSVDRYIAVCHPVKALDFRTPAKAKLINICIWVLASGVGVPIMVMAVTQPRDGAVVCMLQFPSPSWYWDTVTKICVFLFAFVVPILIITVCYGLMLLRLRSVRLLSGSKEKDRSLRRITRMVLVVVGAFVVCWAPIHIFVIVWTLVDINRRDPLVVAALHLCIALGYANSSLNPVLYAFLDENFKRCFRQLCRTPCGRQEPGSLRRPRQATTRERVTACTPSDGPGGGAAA

One may read the EC50 as the concentration at which the effect is half-maximal. A high value points to weaker potency. With `Cc1cc(O)cc(C)c1[C@H](C)[C@H](N)C(=O)N[C@H](C)C(=O)N[C@@H](Cc1ccccc1)C(=O)N[C@@H](CC(=O)O)C(=O)N[C@H](C(=O)N[C@H](C(=O)NCC(N)=O)C(C)C)C(C)C`, the Selectivity stood at 5820 in experiment [1] and 5740 in experiment [3]. Further, the 50% effective concentration (EC50) on Mu-type opioid receptor stood at 3840 nM; in experiment [2], 0.66 nM.

Consider `Cc1cc(O)cc(C)c1[C@H](C)[C@H](N)C(=O)N[C@H]1C(=O)NCC(=O)N[C@@H](Cc2ccccc2)C(=O)N[C@@H](C(=O)O)C(C)(C)SSC1(C)C`, for which the Selectivity in experiment [1] came to 1.74; in experiment [3] it was 3.4. Moreover, the EC50 at Mu-type opioid receptor turned out to be 293 nM; in experiment [2], 168 nM.
